Assay results published in PubChem BioAssay AID449754 (Broad Institute, 2010).
Inconclusive results are not listed. Activity calls are given as the source filed them.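 How the source made its calls: active means compounds whose fitted caspase activation AC50 is no more than tenfold above the top tested dose; inconclusive means flat fit with 30 to 70% activity, or a failed fit; inactive means the rest.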

Test system: MEF Bax/Bak KO A1-BIM, caspase-Glo luminescence, 3 h
Experiment: caspase signal in Bax-Bak null A1-BIM cells – cell-based, Bax-Bak knockout MEF, A1-2A-BIM, luminescence, counter-screen for A1 inhibitor project, dose response (AID 449754);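 further: counterscreen where caspase activation signals off-target toxicity not A1 inhibition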
Method in brief: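 Material: Bax/Bak-knockout mouse embryonic fibroblasts expressing A1-2A-BIM; Quantity: 2500 cells per well, seeded one day before compound; Buffer or medium: RPMI-1640 growth medium with 10% FBS; Doses: 100 nL pinned compound per well; Times: 3 h compound at 37 °C, 1 h detection at RT; Signal: CaspaseGlo luminescence; Evaluation: caspase activity from luminescent signal.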

Row | SMILES | AC50
1 | Cc1cc(NC(=O)CSc2nc3cc(Cl)ccc3c(=O)n2Cc2ccco2)no1 | > 35 µM (inactive)
2 | COc1cc(NC(=O)c2cccs2)ccc1NC(=O)c1cc2ccccc2o1 | > 35 µM (inactive)
3 | COc1cc(/C=C(/C#N)c2nc3ccccc3[nH]2)ccc1OCC(=O)Nc1ccccc1C(C)C | > 35 µM (inactive)
4 | CCOC(=O)C(C(=O)OCC)c1cc(Br)c2noc3c2c1C(=O)c1ccccc1-3 | > 35 µM (inactive)
5 | CCc1ccc2nc(N(CCCN(C)C)C(=O)c3ccc(S(=O)(=O)N4CCc5ccccc5C4)cc3)sc2c1 | > 35 µM (inactive)
6 | O=C(Nc1ccc(-c2nc3cc(NC(=O)c4cccs4)ccc3o2)cc1)c1cccs1 | > 35 µM (inactive)
7 | CCc1ccc(Oc2coc3cc(OCC(=O)Nc4cc(C)ccc4C)ccc3c2=O)cc1 | > 35 µM (inactive)
8 | CC(C)(C)C1C/C(=C/c2ccccn2)C(=O)/C(=C/c2ccccn2)C1 (stereo not drawn) | 8.26 µM
